{"source": "the EternaBench riboswitch data", "key": {"[1]": {"test_system": "MS2 coat protein", "test": "apparent Kd, MS2 coat protein; higher = weaker binding; RNA-MaP array; theophylline 2 mM where present", "outline": "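The titrant was SNAP-549-labelled MS2 coat protein, run from 0.7 or 1.5 nM in doubling steps to 3 µM. It was applied to designs transcribed by stalled E. coli RNA polymerase on Illumina sequencing-chip clusters, without ligand first and then with constant ligand, in 100 mM Tris-HCl pH 7.5, 80 mM KCl, 4 mM MgCl2, BSA, DTT, yeast tRNA and Tween-20. The apparent Kd is the median of filtered per-cluster binding-curve fits, with green signal normalised to red-channel RNA signal and control-cluster median Fmax.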"}, "[2]": {"test_system": "MS2 coat protein", "test": "apparent Kd, MS2 coat protein; higher = weaker binding; RNA-MaP array", "outline": "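The designed RNAs, transcribed from sequenced DNA templates on an Illumina sequencing chip, were incubated with fluorescently labeled MS2 coat protein at room temperature. Protein ranged from 1.5 nM to 3 μM, with 0.8–1.5 h incubation at the lowest and 10–20 min at the highest concentrations, in Tris-HCl pH 7.5 buffer with KCl, MgCl2, BSA, DTT, tRNA and Tween20, with or without input ligand. The median of per-cluster binding-curve fits gives the apparent Kd, and designs measured on fewer than 10 clusters were excluded.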"}, "[3]": {"conditions": "designed as: ON switch for theophylline, no ligand"}, "[4]": {"conditions": "ligand present: theophylline, designed as: ON switch for theophylline"}, "[5]": {"conditions": "designed as: OFF switch for theophylline, no ligand"}, "[6]": {"conditions": "ligand present: theophylline, designed as: OFF switch for theophylline"}, "[7]": {"conditions": "designed as: OFF switch for flavin mononucleotide, no ligand"}, "[8]": {"conditions": "ligand present: flavin mononucleotide, designed as: OFF switch for flavin mononucleotide"}, "[9]": {"conditions": "designed as: ON switch for flavin mononucleotide, no ligand"}, "[10]": {"conditions": "ligand present: flavin mononucleotide, designed as: ON switch for flavin mononucleotide"}}, "data": [{"sequence": "GCUGUAAGUGCAGAUACCAGCGUGUUAUAUUUCUAAUGACAUGAGGAUCACCCAUGUAAAUGCCCUUGGCAGCUGCACUUACAGC", "values": [{"measurement": "apparent Kd", "setting": "[1]; [3]", "result": 16.1, "unit": "nM"}, {"measurement": "apparent Kd", "setting": "[1]; [4]", "result": 16.9, "unit": "nM"}]}, {"sequence": "UGUAACAUGAGGAUCACCCAUGUGCACGAUACCAGCUUCGAAAGAGGCCCUUGGCAGCGUAUGCGUAAGCUGUAUAAUAUAUAUC", "values": [{"measurement": "apparent Kd", "setting": "[1]; [3]", "result": 11.4, "unit": "nM"}, {"measurement": "apparent Kd", "setting": "[1]; [4]", "result": 13.6, "unit": "nM"}]}, {"sequence": "AUGUCAUUGGUGCAGCUGUUAAAUGGCGAUACCAGCGUGGAAACACGCCCUUGGCAGCGCCAAAACAUGAGGAUCACCCAUGUUA", "values": [{"measurement": "apparent Kd", "setting": "[1]; [5]", "result": 28, "unit": "nM"}, {"measurement": "apparent Kd", "setting": "[1]; [6]", "result": 83, "unit": "nM"}]}, {"sequence": "UGAGAUCCUCAUGAUACCAGUGUACUACAUGAGGAUCACCCAUGUAGCAACAUCUGUAGACACCCUUGGCAGCAUGAGACCACGU", "values": [{"measurement": "apparent Kd", "setting": "[1]; [3]", "result": 18.3, "unit": "nM"}, {"measurement": "apparent Kd", "setting": "[1]; [4]", "result": 23.7, "unit": "nM"}]}, {"sequence": "AAUCUGUCGGGUGAUACCAGCCUCGGCACGUCUCGUGCCGAACAUGAGGAUCACCCAUGUGGCCCUUGGCAGCACAUGACAAAUC", "values": [{"measurement": "apparent Kd", "setting": "[1]; [3]", "result": 258, "unit": "nM"}, {"measurement": "apparent Kd", "setting": "[1]; [4]", "result": 88.6, "unit": "nM"}]}, {"sequence": "GCGAAGCAAGGAUAUGCCCGGCGAUACAUGAGGAUCACCCAUGUGAUGUAGUUAGUUGUAGCAGAAGGUGCGCGAU", "values": [{"measurement": "apparent Kd", "setting": "[2]; [7]", "result": 17.6, "unit": "nM"}, {"measurement": "apparent Kd", "setting": "[2]; [8]", "result": 11.4, "unit": "nM"}]}, {"sequence": "UUUUCUGAGGAGAAGGACGACCACAAACAUGAGGAUCACCCAUGUCUUACUAUCUGACCGCCAUCGUAGGAUAUCCCGAGGGAG", "values": [{"measurement": "apparent Kd", "setting": "[2]; [9]", "result": 11.2, "unit": "nM"}, {"measurement": "apparent Kd", "setting": "[2]; [10]", "result": 10.2, "unit": "nM"}]}, {"sequence": "AUCUCUGACUAAGGAUAUGCGGCAAAGAGCCUCUCAGAAAACAUGAGGAUCACCCAUGUAUGGACGCAGAAGGUAGUAGCCCAC", "values": [{"measurement": "apparent Kd", "setting": "[2]; [9]", "result": 9.06, "unit": "nM"}, {"measurement": "apparent Kd", "setting": "[2]; [10]", "result": 21.4, "unit": "nM"}]}, {"sequence": "CCACGCUCAGUUAGGAUAUGAUCCAUUACCAGUGAUCAGAAGGAACAUGAGGAUCACCCAUGUACAGUACGAGA", "values": [{"measurement": "apparent Kd", "setting": "[2]; [7]", "result": 9.62, "unit": "nM"}, {"measurement": "apparent Kd", "setting": "[2]; [8]", "result": 14.2, "unit": "nM"}]}, {"sequence": "AGCGAAUAAGGAUAUACGUGAAAAGCACUUAGAGUUGGAUCACAUGAGGAUCACCCAUGUAGAAGGUAUGACGA", "values": [{"measurement": "apparent Kd", "setting": "[2]; [7]", "result": 18.6, "unit": "nM"}, {"measurement": "apparent Kd", "setting": "[2]; [8]", "result": 15.7, "unit": "nM"}]}, {"sequence": "CGUGGCAAUCAAGGAUAUCACUUCUAGAUACCGUGAGAAGGUGAGCGUCUCUGCAAAGAGCGGGACAUGAGGAUCACCCAUGUA", "values": [{"measurement": "apparent Kd", "setting": "[2]; [9]", "result": 255, "unit": "nM"}, {"measurement": "apparent Kd", "setting": "[2]; [10]", "result": 162, "unit": "nM"}]}, {"sequence": "AUAGAAAAUGUAAGGAUAUAUCGAAACAAUAAACGAAAGAAGGAACAUGAGGAUCACCCAUGUAAAGUAAUAAA", "values": [{"measurement": "apparent Kd", "setting": "[2]; [7]", "result": 10.3, "unit": "nM"}, {"measurement": "apparent Kd", "setting": "[2]; [8]", "result": 9.25, "unit": "nM"}]}, {"sequence": "UUGUCCCGAGGAUAUGAGAGGGAGUACAUGAGGAUCACCCAUGUCAUGAAUCUUCAUAUCUCAGAAGGCGGUUGAU", "values": [{"measurement": "apparent Kd", "setting": "[2]; [7]", "result": 4.85, "unit": "nM"}, {"measurement": "apparent Kd", "setting": "[2]; [8]", "result": 6.24, "unit": "nM"}]}, {"sequence": "GUUCUGCAUAAGGAUAUAUGAGCACACGCAGACAUAGAAGGUAUGACAUGAGGAUCACCCAUGUCCUCUCGAGA", "values": [{"measurement": "apparent Kd", "setting": "[2]; [7]", "result": 8.5, "unit": "nM"}, {"measurement": "apparent Kd", "setting": "[2]; [8]", "result": 8.65, "unit": "nM"}]}, {"sequence": "AGACAUGAGGAUCACCCAUGUGAAGUGGAUACCAGCCGCAGCGAUGGCCCUUGGCAGCCAGCUUUGUGUCGAUACAUCCGCACUU", "values": [{"measurement": "apparent Kd", "setting": "[2]; [5]", "result": 15.9, "unit": "nM"}, {"measurement": "apparent Kd", "setting": "[2]; [6]", "result": 25.8, "unit": "nM"}]}, {"sequence": "UUCGCCACGCAAGGAUAUGAUACUUAUUGCUGUUCAGAAGGUGCGACAUGAGGAUCACCCAUGUGGUGUGUCCAGGGAGGCUAG", "values": [{"measurement": "apparent Kd", "setting": "[2]; [7]", "result": 333, "unit": "nM"}, {"measurement": "apparent Kd", "setting": "[2]; [8]", "result": 336, "unit": "nM"}]}, {"sequence": "GGAUAAACUCAGAAGGAACGGCUCAAGUAAUAGUAAGGAUAUGACUGUAGGACUACAUGAGGAUCACCCAUGUUGAUGAAACAG", "values": [{"measurement": "apparent Kd", "setting": "[2]; [9]", "result": 8.03, "unit": "nM"}, {"measurement": "apparent Kd", "setting": "[2]; [10]", "result": 7.91, "unit": "nM"}]}, {"sequence": "CGGAAGUGCAGCGCUUAAAGUACAUGAGGAUCACCCAUGUGAAAGGAUAUAUCGAAGUCAAAAUAAUAGAAGGUUCAGUGGGAU", "values": [{"measurement": "apparent Kd", "setting": "[2]; [7]", "result": 22.6, "unit": "nM"}, {"measurement": "apparent Kd", "setting": "[2]; [8]", "result": 21.1, "unit": "nM"}]}, {"sequence": "UUAUAAGAGAUAGGAUAUUCCGACAAAAUCGAUGAAGAAGGAUCACUCAAAACAUGAGGAUCACCCAUGUAUAUAACAAAUGUU", "values": [{"measurement": "apparent Kd", "setting": "[2]; [9]", "result": 57.5, "unit": "nM"}, {"measurement": "apparent Kd", "setting": "[2]; [10]", "result": 25.4, "unit": "nM"}]}, {"sequence": "CACUUCAUAAUAGGAUAUCAUGGAUGACAUGAGGAUCACCCAUGUCCGCACUCUUCAACUACACGUGAGAAGGAUUCGCGGGUC", "values": [{"measurement": "apparent Kd", "setting": "[2]; [9]", "result": 194, "unit": "nM"}, {"measurement": "apparent Kd", "setting": "[2]; [10]", "result": 130, "unit": "nM"}]}, {"sequence": "GAAUGAAGCGAGAAGGGACCAAAUGGGCAGAAACUACAUGAGGAUCACCCAUGUAAAAUAGAUAGUCAGGAUAUCGGAAGAAAG", "values": [{"measurement": "apparent Kd", "setting": "[2]; [7]", "result": 36.4, "unit": "nM"}, {"measurement": "apparent Kd", "setting": "[2]; [8]", "result": 31.8, "unit": "nM"}]}, {"sequence": "AUUGUGAACCUGAUCGUAUAAUGUAGCGAUACCAGUAUAAUACAUUACCCUUGGCAGCGCGACACAUGAGGAUCACCCAUGUAAG", "values": [{"measurement": "apparent Kd", "setting": "[2]; [5]", "result": 26.5, "unit": "nM"}, {"measurement": "apparent Kd", "setting": "[2]; [6]", "result": 39.4, "unit": "nM"}]}, {"sequence": "UUUUUAUGGCAGACUACCGCACAUGAGGAUCACCCAUGUUACAGAAGGGACCACAUCCCACCUGGUCAGGAUAUGUAUACGCGG", "values": [{"measurement": "apparent Kd", "setting": "[2]; [7]", "result": 9.07, "unit": "nM"}, {"measurement": "apparent Kd", "setting": "[2]; [8]", "result": 6.77, "unit": "nM"}]}, {"sequence": "AAACUAUGAGGAUAUACAUGAGGAUCACCCAUGUCGGUACUGGUAUGGCCCUGAUCCCGUAGAAGGCAUCGGUC", "values": [{"measurement": "apparent Kd", "setting": "[2]; [7]", "result": 369, "unit": "nM"}, {"measurement": "apparent Kd", "setting": "[2]; [8]", "result": 436, "unit": "nM"}]}, {"sequence": "GUUAUCUCAUGUUCGACGGACAUGAGGAUCACCCAUGUACCUUAGGAUAUUGAUGAAAUAUGGCGCAAGAAGGAAGGUAACGCU", "values": [{"measurement": "apparent Kd", "setting": "[2]; [7]", "result": 6.47, "unit": "nM"}, {"measurement": "apparent Kd", "setting": "[2]; [8]", "result": 7.52, "unit": "nM"}]}, {"sequence": "CGCUCGCGGCGGAAGGAUAUGUCUAUCCGGACAUGAGGAUCACCCAUGUAUGGGUACUUGCUGCAACAGAAGGUCCGUAUUAUAUG", "values": [{"measurement": "apparent Kd", "setting": "[2]; [9]", "result": 290, "unit": "nM"}, {"measurement": "apparent Kd", "setting": "[2]; [10]", "result": 120, "unit": "nM"}]}]}
